# MrgX1 antag: antagonists of human MrgX1 receptor. B-score at 10 µM. Q96LB2. hit rate 1.3% among 310,000. MRGX1-HEK293 calcium flux, Fluo-4, BAM8-22 antagonism; hits give low values;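 active means calcium-response B-score plate-corrected more than 3 library SD below zero, starting fluorescence within 5 deviations, no agonist response on first addition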;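 further: peak minus trough fluorescence over baseline after final BAM8-22 challenge near maximal dose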
# Target sequence (Q96LB2 whole entry, looked up): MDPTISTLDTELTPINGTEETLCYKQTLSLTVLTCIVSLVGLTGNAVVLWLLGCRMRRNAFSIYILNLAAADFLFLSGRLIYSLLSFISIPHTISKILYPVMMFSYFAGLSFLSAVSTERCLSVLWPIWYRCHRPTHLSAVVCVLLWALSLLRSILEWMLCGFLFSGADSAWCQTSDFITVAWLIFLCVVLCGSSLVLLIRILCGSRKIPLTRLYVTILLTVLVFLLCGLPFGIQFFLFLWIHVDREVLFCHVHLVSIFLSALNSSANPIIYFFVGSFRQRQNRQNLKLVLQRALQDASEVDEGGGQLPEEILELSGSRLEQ
# RGS4 act: potentiators or activators of RGS4 | HEK293 M3R/inducible RGS4, carbachol calcium flux Fluo4; hits give low values | B-score at 10 µM | hit rate 0.92% among 310,000 | AID 463111;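 active means B-score of the integrated calcium signal more than 4 SD below the library mean, with starting fluorescence not abnormally high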;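 further: negative B-score means reduced calcium response which marks RGS4 activation or potentiation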
#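 Also added: carbachol at ECmax as muscarinic agonist stimulus; Assay system: HEK293 cells with stable M3R and inducible RGS4; Timing: overnight RGS4 induction, 30 min dye load 37 °C, 20 min compound RT; Measured by: Fluo4-AM (2 µM) calcium-flux fluorescence, kinetic read.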
# PHOSPHO1 inh: blocks human PHOSPHO1 phosphatase activity; Q8TCT1; recombinant PHOSPHO1, absorbance phosphatase assay; inhibition, % at 13.3 µM; hit rate 1.1% among 290,000; AID 1565; in the data active means inhibition above about 60%
# RGS4 block: human RGS4 inhibition; P49798; HEK293 M3R/RGS4 inducible, Fluo-4 calcium flux; hits give high values; triggered by carbachol at its EC20; B-score at 10 µM; hit rate 0.45% among 310,000;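 active means B-score, a plate-corrected calcium signal, over three deviations above library mean, with baseline fluorescence within five deviations of library mean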;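 further: RGS4 expression induced by doxycycline in cells with stable M3 receptor; B-score is computed from the integrated fluorescence ratio over baseline after carbachol; higher B-score means a larger calcium signal and so more RGS4 inhibition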
# MrgX1 allo act: human MrgX1 positive allosteric modulation, primary screen; MrgX1-HEK293, Fluo-4 calcium flux, FDSS; hits give high values; B-score at 10 µM; hit rate 0.63% among 310,000;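 active means plate-corrected calcium response at least 3 library SD above typical, normal starting fluorescence, not activating the receptor alone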;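 further: compound read alongside a low EC10 to EC30 dose of BAM8-22 agonist; peak minus trough fluorescence over baseline measured at the second addition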
# MrgX1 agonist: activates human MrgX1 receptor signaling; MrgX1-HEK293 cells, Fluo-4 calcium fluorescence, agonist mode; hits give high values; Q96LB2; AID 588627; hit rate 0.44% among 310,000; B-score at 10 µM;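 active means calcium response B-score plate-corrected fluorescence ratio at least 3 library SD, with starting fluorescence B-score inside 5 SD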
#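 Material – MrgX1-expressing HEK293 cells · Input – 15,000 cells seeded per well · Dosing – compound as first of three additions · Times – overnight seeding, then 1 h dark dye loading · Measured by – kinetic Fluo-4 NW fluorescence of intracellular calcium · Read-out – B-scored fluorescence response ratio · Benchmarks – positive and negative control wells on each plate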
# The depositor's hits bear a star; i = inactive; . = no result shown. Rows were chosen to be rich in hits. Some 4.5% of all compounds tested hit in one or more screens of this group.
SMILES,MrgX1 antag,RGS4 act,PHOSPHO1 inh,RGS4 block,MrgX1 allo act,MrgX1 agonist
COc1ccccc1-c1nn2c(C3COc4ccccc4O3)nnc2s1 (stereo not drawn),i,i,92.1*,i,i,i
CCN1CCN(C(=O)c2c(-c3c(Cl)cccc3Cl)noc2C)CC1,i,i,35.1,i,i,i
Cc1c(C)c2ccc(OCC(=O)N3CCN(C(=O)C4COc5ccccc5O4)CC3)cc2oc1=O (stereo not drawn),i,-7.25*,47.5,i,i,i
CCOC(=O)CSc1nc2sc3c(c2c(=O)n1C1CCCCC1)CCN(C)C3,i,-10.5*,24.1,i,i,i
COc1ccc(CCNC(=O)C(=O)NCC2CCCN2S(=O)(=O)c2ccc(OC)cc2)cc1 (stereo not drawn),i,-7.09*,.,i,i,i
CC#CCCc1nc2ccccc2c(=O)n1N,-5.99*,i,-9.0,i,i,i
CCOC(=O)C1CCCN(Cc2cc(=O)oc3cc(C)c(C(C)C)cc23)C1 (stereo not drawn),i,i,-16.5,i,i,i
CC(=O)c1c(OC(=O)c2ccccc2Br)ccc2c(C)cc(=O)oc12,i,i,8.8,i,i,i
COc1ccccc1N1CCN(Cc2cc(Br)c(O)c3ncccc23)CC1,i,i,78.3*,i,i,i
Cc1ccccc1C(=O)N1CCN(S(=O)(=O)c2ccccc2)CC1,i,i,26.3,i,i,i
CC1CCC(C(C)C)C(OC(=O)C[n+]2cc(-c3ccc(Cl)cc3)n3c2CCC3)C1 (stereo not drawn),-7.05*,i,22.5,i,i,i
CC1(C)CC(c2nc(-c3ccc(Cl)cc3)cs2)CCS1 (stereo not drawn),i,i,-48.6,i,8.7*,i
N#Cc1cc(N)ccc1Sc1ccc(Cl)cc1,i,-6.97*,-19.0,i,i,i
CCC(C)(C)n1nnnc1C(c1cc2cc(OC)ccc2[nH]c1=O)N1CCc2ccccc21 (stereo not drawn),i,i,7.1,i,i,i
Cc1ccc(-n2c(SCC(=O)N/N=C/c3c(C)nn(-c4ccccc4)c3C)nc3ccccc3c2=O)cc1,-6.4*,i,-24.5,i,i,i
Cc1cccc(NC(=S)NC(=O)/C=C/c2ccco2)c1,i,i,-2.7,i,9.09*,i
Cc1ccsc1/C=C/c1ccc2cccc(O)c2n1,-4.98*,i,85.8*,i,i,i
C=CCn1c(-c2cccc3ccccc23)n[nH]c1=S,i,i,95.0*,i,i,i
COc1cccc(NC(=O)C(c2ccccc2)N2CCCCC2)c1 (stereo not drawn),i,-7.03*,-22.9,i,i,i
O=C(CNCc1cccc2ccccc12)Nc1ccccc1[N+](=O)[O-],i,i,23.6,i,i,i
Cc1cc(C)c(C)c(OCC(=O)O/N=C(\N)c2ccncc2)c1,i,i,23.3,i,9.81*,i
CC(=O)N(Cc1ccccc1C)c1cccc(C)c1C,i,i,34.2,i,i,i
Cc1cc(C)cc(NCCC#N)c1,i,i,-1.2,i,i,i
CN(C(=O)COC(=O)c1cc2c(s1)CCCCC2)C1CCS(=O)(=O)C1 (stereo not drawn),i,i,19.2,i,i,i
COC(=O)c1ccc(C2c3[nH]c4ccccc4c3C[C@H]3C(=O)N(C)CC(=O)N23)cc1 (stereo partly drawn),i,i,18.7,i,i,i
Cc1cc2oc(=O)cc(CN3CCCCC3)c2cc1O,i,i,60.8*,i,i,i
Cn1ccnc1C1CCCCN1Cc1nc(Cc2ccccc2F)no1 (stereo not drawn),i,i,22.6,i,i,i

# Screening data deposited in PubChem BioAssay by several laboratories.
